{"data": "Experimental data gathered from unrelated publications", "target": "3-phosphoinositide-dependent protein kinase 1 (PDPK1, Homo sapiens, UniProt O15530)", "Sequence (O15530 1-556, as in one of the studies)": "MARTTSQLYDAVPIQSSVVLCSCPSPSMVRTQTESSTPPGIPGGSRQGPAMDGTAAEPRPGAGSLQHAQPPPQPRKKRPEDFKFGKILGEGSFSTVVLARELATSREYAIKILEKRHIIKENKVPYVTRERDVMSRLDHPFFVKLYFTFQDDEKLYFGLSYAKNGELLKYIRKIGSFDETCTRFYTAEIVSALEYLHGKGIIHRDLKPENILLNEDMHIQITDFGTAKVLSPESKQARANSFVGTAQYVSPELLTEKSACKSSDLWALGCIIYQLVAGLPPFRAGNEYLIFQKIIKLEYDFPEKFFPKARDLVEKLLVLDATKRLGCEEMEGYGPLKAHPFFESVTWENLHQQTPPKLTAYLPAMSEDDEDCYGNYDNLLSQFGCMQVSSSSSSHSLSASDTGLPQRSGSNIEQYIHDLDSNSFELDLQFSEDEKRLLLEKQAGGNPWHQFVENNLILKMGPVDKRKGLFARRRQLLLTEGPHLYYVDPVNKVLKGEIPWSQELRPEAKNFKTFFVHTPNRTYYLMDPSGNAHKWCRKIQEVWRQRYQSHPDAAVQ", "note": "Compare with care: the assays were run in different laboratories."}
{"Structure (SMILES)": "C1=C/COCc2cc(ccc2OCCN2CCCC2)Nc2nccc(n2)-c2cccc(c2)COC/1", "test": "binding", "setting": "0.1 µM", "quantity": "remaining binding", "value": "100%"}
{"Structure (SMILES)": "CO[C@@H]1[C@H](N(C)C(=O)c2ccccc2)C[C@H]2O[C@]1(C)n1c3ccccc3c3c4c(c5c6ccccc6n2c5c31)C(=O)NC4", "test": "enzyme activity, inhibitor", "setting": "1 µM", "quantity": "inhibition", "value": "73%"}
{"Structure (SMILES)": "CN1CCN(C(=O)c2ccc(NC(=O)Nc3ccc(N(C)c4ccnc(Nc5ccc(CS(C)(=O)=O)cc5)n4)cc3)cc2)CC1", "test": "binding", "setting": "1 µM", "quantity": "remaining binding", "value": "68%"}
{"Structure (SMILES)": "N#Cc1ccc(NC(=O)Nc2ccccc2)cc1", "test": "cell-free assay, competition with immobilised ligand", "setting": "25 µM", "quantity": "remaining binding", "value": "100%"}
{"Structure (SMILES)": "C#Cc1cnc(Nc2ccnc(CO)c2)nc1Nc1ccccc1S(C)(=O)=NC#N (centres unmarked)", "test": "cell-free assay", "setting": "1 µM", "quantity": "remaining signal", "value": "100%"}
{"Structure (SMILES)": "CCCCC(=O)Nc1ccc(-c2ccc3ncn(CCC)c(=O)c3c2)cn1", "test": "binding, competition with immobilised ligand", "setting": "0.5 µM", "quantity": "remaining binding", "value": "100%"}
{"Structure (SMILES)": "COc1ccc2oc(-c3ccc4nc(N)oc4c3)c/c(=N\\c3ccccc3NC(=O)CCN)c2c1", "test": "binding", "setting": "1 µM", "quantity": "remaining binding", "value": "100%"}
{"Structure (SMILES)": "CC(C)S(=O)(=O)c1ccc2nccc(Nc3ccc4sc(C5CCCC5)nc4c3)c2c1", "test": "enzyme activity, inhibitor", "setting": "1 µM", "quantity": "activity vs control", "value": "118%"}
{"Structure (SMILES)": "Cc1cc(O)c(-c2ccc([C@@H](C)CN(C)C)cc2)c2c1[nH]c(=O)c1sccc12", "test": "enzyme activity, inhibitor", "setting": "0.1 µM", "quantity": "inhibition", "value": "4.15%"}
{"Structure (SMILES)": "C=CC(=O)N1CCC([C@@H]2CCNc3c(C(N)=O)c(-c4ccc(Oc5ccccc5)cc4)nn32)CC1", "test": "enzyme activity, inhibitor", "setting": "1 µM", "quantity": "inhibition", "value": "18%"}
{"Structure (SMILES)": "C[C@H]1CC[C@H](n2c3cnccc3c3cnc(Nc4ccc5c(n4)CCN(C(=O)CO)C5)nc32)CC1", "test": "cell-free assay", "setting": "1 µM", "quantity": "remaining signal", "value": "100%"}
